Results taken from ChEMBL document CHEMBL5705901, “Exploiting selective BCL-2 family inhibitors to dissect cell survival dependencies and define improved strategies for cancer therapy” (Sci Transl Med, 2015).

Assays:
A549 [1] = experiment: Antitumor activity against 3 times passaged human A549 cells xenografted in iv dosed SCID mouse assessed as maximum tumor growth inhibition relative to control; format: functional
[2] = Toxicity in iv dosed SCID-bg mouse assessed as tolerance; format: organism-based; settings: in vivo
[3] = Toxicity in iv dosed SCID mouse assessed as tolerance; format: organism-based; settings: in vivo
NCI-H747 [4] = experiment: Antitumor activity against human NCI-H747 cells xenografted in iv dosed SCID-bg mouse assessed as tumor growth delay relative to control; format: functional
In short: (§1)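 Tumor volume-based endpoints. TGD = 100(T/C − 1), where T and C are the median times for the treated and control groups to reach 1 cm3. Groups were five mice for NCI-H747 and OVCAR-5 and eight for NCI-H358. Docetaxel was given intravenously and the test agent orally.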

NCI-H1650 [5] = experiment: Antitumor activity against human NCI-H1650 cells xenografted in SCID-bg mouse assessed as tumor growth delay at 7.5 mg/kg, iv administered as single dose relative to control; format: functional
In short: (§2)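 NCI-H1650 NSCLC xenografts, ten mice per group. Arms: vehicle; docetaxel iv once at 7.5 mg/kg; oral agent daily for 14 days at 25 mg/kg; and the two combined. TGImax = 100(1 − Tv/Cv) from mean volumes. TGD = 100(T/C − 1) from median times to reach 1 cm3.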

NCI-H358 [6] = experiment: Antitumor activity against human NCI-H358 cells xenografted in iv dosed SCID mouse assessed as tumor growth delay relative to control; format: functional; in short: as §1
MDA-MB-231 [7] = experiment: Antitumor activity against LC3 positive human MDA-MB-231 cells xenografted in SCID mouse assessed as tumor growth delay at 7.5 mg/kg, iv administered as single dose relative to control; format: functional
In short: (§3)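 MDA-MB-231 LC3 metastatic breast cancer xenograft, 10 mice per group, with a vehicle control. Dosing: oral agent 25 mg/kg daily for 14 days; docetaxel 7.5 mg/kg iv once; combination gives both regimens. Mean tumor volumes tracked. TGImax = 100(1 − Tv/Cv) from mean treated vs control volumes. TGD = 100(T/C − 1) from median times to reach 1 cm3.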

EBC-1 [8] = experiment: Antitumor activity against human EBC-1 cells xenografted in iv dosed SCID-bg mouse assessed as tumor growth delay relative to control; format: functional
NCI-H747 [9] = experiment: Antitumor activity against human NCI-H747 cells xenografted in iv dosed SCID-bg mouse assessed as maximum tumor growth inhibition relative to control; format: functional
[10] = Toxicity in Sprague-Dawley rat assessed as inhibition of granulopoiesis by measuring reduction in neutrophil count at 5 mg/kg, iv administered once and measured on day 6 by microscopic analysis relative to control; format: organism-based; parameters: scale not given: the % may be the effect or the level left; settings: in vivo, 144 h, time 6 day
In short: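 Male Sprague-Dawley rats, n = 10 per group: docetaxel 5 mg/kg i.v. once, or oral inhibitor daily for 5 days (30, 50 or 7 mg/kg depending on agent), alone or combined with docetaxel, against vehicles. Total neutrophil and platelet counts in blood collected on day 6; Tukey-Kramer test versus vehicle.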

MDA-MB-231 [11] = experiment: Antitumor activity against LC3 positive human MDA-MB-231 cells xenografted in SCID mouse assessed as maximum tumor growth inhibition at 7.5 mg/kg, iv administered as single dose relative to control; format: functional; settings: read-out: TGI; in short: as §3
EBC-1 [12] = experiment: Antitumor activity against human EBC-1 cells xenografted in iv dosed SCID-bg mouse assessed as maximum tumor growth inhibition relative to control; format: functional
OVCAR-5 [13] = experiment: Antitumor activity against human OVCAR-5 xenografted in iv dosed SCID mouse assessed as tumor growth delay relative to control; format: functional; in short: as §1
[14] = Toxicity in iv dosed SCID mouse assessed as body weight loss relative to control; format: organism-based; settings: in vivo
NCI-H358 [15] = experiment: Antitumor activity against human NCI-H358 cells xenografted in iv dosed SCID mouse assessed as maximum tumor growth inhibition relative to control; format: functional
NCI-H1650 [16] = experiment: Antitumor activity against human NCI-H1650 cells xenografted in SCID-bg mouse assessed as maximum tumor growth inhibition at 7.5 mg/kg, iv administered as single dose relative to control; format: functional; settings: read-out: TGI; in short: as §2
[17] = Toxicity in iv dosed SCID-bg mouse assessed as body weight loss relative to control; format: organism-based; settings: in vivo
A549 [18] = experiment: Antitumor activity against 3 times passaged human A549 cells xenografted in iv dosed SCID mouse assessed as tumor growth delay relative to control; format: functional
OVCAR-5 [19] = experiment: Antitumor activity against human OVCAR-5 xenografted in iv dosed SCID mouse assessed as maximum tumor growth inhibition relative to control; format: functional

Q: Which results are given for CC(=O)O[C@@]12CO[C@@H]1C[C@H](O)[C@@]1(C)C(=O)[C@H](O)C3=C(C)[C@@H](OC(=O)[C@H](O)[C@@H](NC(=O)OC(C)(C)C)c4ccccc4)C[C@@](O)([C@@H](OC(=O)c4ccccc4)[C@H]21)C3(C)C [DOCETAXEL ANHYDROUS]?
A: TGI (A549 [1]): 71%; Activity [2]: Non-Toxic; Activity [3]: Non-Toxic; Activity (NCI-H747 [4]): 113%; Activity (NCI-H1650 [5]): 52%; Activity (NCI-H358 [6]): 47%; Activity (MDA-MB-231 [7]): 82%; Activity (EBC-1 [8]): 44%; TGI (NCI-H747 [9]): 52%; Activity [10]: 61%; inhibition in vivo at 7.5 mg/kg (MDA-MB-231 [11]): 73%; TGI (EBC-1 [12]): 76%; Activity (OVCAR-5 [13]): 54%; Activity [14]: < 9%; TGI (NCI-H358 [15]): 58%; inhibition in vivo at 7.5 mg/kg (NCI-H1650 [16]): 82%; Activity [17]: < 9%; Activity (A549 [18]): 108%; TGI (OVCAR-5 [19]): 39%
